Assay outcomes from PubChem BioAssay.
MrgX1 agonist – activates human MrgX1 receptor signaling; MrgX1-HEK293 cells, Fluo-4 calcium fluorescence, agonist mode; stronger effect = higher value; B-score at 10 µM; 0.44% of 310,000 active; AID 588627;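 active means calcium response B-score plate-corrected fluorescence ratio at least 3 library SD, with starting fluorescence B-score inside 5 SD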
Target sequence (Q96LB2 whole entry, looked up): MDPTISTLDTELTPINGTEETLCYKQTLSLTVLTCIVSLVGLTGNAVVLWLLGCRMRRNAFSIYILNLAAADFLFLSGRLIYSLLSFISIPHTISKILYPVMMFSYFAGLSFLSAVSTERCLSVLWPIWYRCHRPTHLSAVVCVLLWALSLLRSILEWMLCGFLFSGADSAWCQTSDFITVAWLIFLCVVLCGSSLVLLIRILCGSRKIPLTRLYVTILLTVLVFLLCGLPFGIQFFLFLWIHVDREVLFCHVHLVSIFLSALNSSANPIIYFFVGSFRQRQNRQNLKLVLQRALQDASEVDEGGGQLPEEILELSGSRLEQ
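Material: MrgX1-expressing HEK293 cells; input: 15,000 cells per well; doses: test compound given as first of three sequential additions; schedule: overnight plating before 1 h dye loading; technique: Fluo-4 NW calcium-flux fluorescence, kinetic read; evaluation: baseline-normalised fluorescence change ratio, B-scored; control set: plate-wise positive and negative controls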
MrgX1 allo act – allosterically activates human MrgX1 receptor signaling; Q96LB2; MrgX1-HEK293, Fluo-4 calcium flux, FDSS; stronger effect = higher value; B-score at 10 µM; 0.63% of 310,000 active; AID 588675;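 active means plate-corrected calcium response at least 3 library SD above typical, normal starting fluorescence, not activating the receptor alone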;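 further: compound read alongside a low EC10 to EC30 dose of BAM8-22 agonist; peak minus trough fluorescence over baseline measured at the second addition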
RGS4 pot – RGS4 potentiation or activation; HEK293 M3R/inducible RGS4, carbachol calcium flux Fluo4; stronger effect = lower value; B-score at 10 µM; 0.92% of 310,000 active; AID 463111;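 active means B-score of the integrated calcium signal more than 4 SD below the library mean, with starting fluorescence not abnormally high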;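 further: negative B-score means reduced calcium response which marks RGS4 activation or potentiation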
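Assay system: Inducible-RGS4 HEK293 cells carrying M3 receptor | Schedule: Compound preincubation 20 min at room temperature before agonist | Signal: Kinetic calcium fluorescence imaging with Fluo4-AM dye, 2 µM | Read-out basis: B score from integrated fluorescence ratio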
RGS4 inh – human RGS4 inhibition | P49798 | HEK293 M3R/RGS4 inducible, Fluo-4 calcium flux; stronger effect = higher value; triggered by carbachol at its EC20 | B-score at 10 µM | 0.45% of 310,000 active;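 active means B-score, a plate-corrected calcium signal, over three deviations above library mean, with baseline fluorescence within five deviations of library mean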;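 further: RGS4 expression induced by doxycycline in cells with stable M3 receptor; B-score is computed from the integrated fluorescence ratio over baseline after carbachol; higher B-score means a larger calcium signal and so more RGS4 inhibition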
Target sequence (P49798 whole entry, looked up): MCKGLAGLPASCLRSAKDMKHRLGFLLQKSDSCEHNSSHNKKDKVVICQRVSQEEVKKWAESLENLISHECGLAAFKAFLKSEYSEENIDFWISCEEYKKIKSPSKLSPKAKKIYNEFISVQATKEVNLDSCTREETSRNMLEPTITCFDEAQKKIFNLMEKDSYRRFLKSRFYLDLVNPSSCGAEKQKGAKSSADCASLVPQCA
MrgX1 antag – antagonists of human MrgX1 receptor; Q96LB2; MRGX1-HEK293 calcium flux, Fluo-4, BAM8-22 antagonism; stronger effect = lower value; B-score at 10 µM; 1.3% of 310,000 active; AID 588676;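 active means calcium-response B-score plate-corrected more than 3 library SD below zero, starting fluorescence within 5 deviations, no agonist response on first addition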;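 further: peak minus trough fluorescence over baseline after final BAM8-22 challenge near maximal dose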
MrgX1 allo conf – confirmation of human MrgX1 receptor positive allosteric modulators; shares compounds with MrgX1 allo act; MrgX1-HEK293, Fluo-4 calcium fluorescence, FDSS; activation (ratio percentage), % at 10 µM; 13% of 1,200 active;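 active means ratio at least 3 SD above the weak peptide control, stable starting fluorescence, no direct agonism earlier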;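 further: compound followed by low BAM8-22 agonist challenge near EC20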
HEK293 Ca flux – activity in parental HEK293 cells lacking MrgX1 | fluorescence ratio F(max-min)/F0 at 10 µM | Fluo-4 calcium fluorescence, FDSS | shares compounds with MrgX1 antag | 2% of 4,000 active;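 active means duplicate-averaged calcium fluorescence ratio at least three times the standard deviation of buffer wells, a nonspecific response in parental cells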
HEK293 Ca counter – MrgX1 allosteric activator counter-screen hit in parental HEK293 cells. shares compounds with MrgX1 antag. AID 624114. fluorescence ratio F(max-min)/F0 at 10 µM. 0.4% of 4,000 active. parental HEK293 calcium flux, Fluo-4 fluorescence ratio; stronger effect = higher value;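 active means calcium fluorescence ratio, averaged over duplicates, at least 3 SD of the buffer-well ratio, meaning a nonspecific response in receptor-free cells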;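 further: untransfected parental HEK293 lacking MrgX1 used as counterscreen for MrgX1 allosteric activators; fluorescence change taken during the second addition on a kinetic imager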
HEK293 Ca cntr2 – activity in parental HEK293 cells lacking MrgX1 receptor | Fluo-4 calcium fluorescence (FDSS); stronger effect = higher value | 8.7% of 4,000 active | fluorescence ratio F(max-min)/F0 at 10 µM | AID 624115 | shares compounds with MrgX1 antag;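 active means calcium fluorescence ratio at least three times the spread of buffer wells, meaning a non-specific response in parental cells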
Large screens that a line does not name were inactive (follow-up assays come after a bar, where shown). Rows were chosen to be rich in hits. Some 3.5% of all compounds tested hit in one or more screens of this group.

CN1CCC(Oc2ccccc2Sc2ccc(C(F)(F)F)cc2)CC1	none
COc1ccc(C(=O)C2CCN(CC(=O)Nc3ccc(OC)cc3OC)CC2)cc1	MrgX1 allo act 7.5 | MrgX1 allo conf inactive | HEK293 Ca flux inactive | HEK293 Ca counter inactive | HEK293 Ca cntr2 inactive
C/C(=N\OCC(=O)Nc1ccccc1C(=O)O)c1cccs1	none
Cc1ccc2nc(NCCCO)nc(-c3ccccc3)c2c1	MrgX1 allo act 11 | MrgX1 allo conf inactive | HEK293 Ca flux inactive | HEK293 Ca counter inactive | HEK293 Ca cntr2 inactive
Clc1ccccc1Nc1nnc(-c2ccncc2)s1	MrgX1 allo act 9.6 | MrgX1 allo conf inactive | HEK293 Ca flux inactive | HEK293 Ca counter inactive | HEK293 Ca cntr2 inactive
O=C(N/N=C/c1ccc(F)cc1)c1cc(-c2ccco2)nc2ccccc12	none
CCC(C)(C)C1CCc2[nH]nc(C(=O)NCc3ccc(OC)cc3)c2C1 (stereo unspecified)	none (no result: RGS4 pot, RGS4 inh)
Cn1c2ccccc2c(=O)c2c(=O)n(C3CCCCCC3)c(C3CCCCC3)nc21	none (no result: MrgX1 agonist, MrgX1 allo act, MrgX1 antag)
COc1ccc(S(=O)(=O)N2CCN(C(=O)c3ccco3)CC2)c(C)c1C	none
C=CCn1c(-c2ccccc2[N+](=O)[O-])n[nH]c1=S	none
CCOC(=O)c1ccccc1NC(=O)c1ccccc1N(C)S(C)(=O)=O	MrgX1 allo act 7.24 | MrgX1 allo conf 9.4% | HEK293 Ca flux inactive | HEK293 Ca counter inactive | HEK293 Ca cntr2 inactive
Cc1ccc(C)c(OCc2cc(C(=O)N3CCN(c4ccccc4C)CC3C)no2)c1 (stereo unspecified)	none
O=C(Cn1nnc2ccccc21)NCc1ccccc1	MrgX1 allo act 7.2 | MrgX1 allo conf inactive | HEK293 Ca flux inactive | HEK293 Ca counter inactive | HEK293 Ca cntr2 inactive
CCOc1cc(/C=C2/C(=N)N3C(=NC2=O)SN=C3S(=O)(=O)C(C)C)ccc1OC(=O)c1ccco1	MrgX1 allo act 37 | MrgX1 allo conf 41% | HEK293 Ca flux inactive | HEK293 Ca counter inactive | HEK293 Ca cntr2 48
CC(C)=CCc1c(C)nc2ccccc2c1C(=O)O	MrgX1 allo act 11 | MrgX1 allo conf inactive | HEK293 Ca flux inactive | HEK293 Ca counter inactive | HEK293 Ca cntr2 inactive
O=C(O)c1ccc(Cl)c(S(=O)(=O)N2CCCC2)c1	none
Cc1cccc(Oc2ncnc3oc(-c4ccccc4)cc23)c1C	MrgX1 allo act 12 | MrgX1 allo conf 7.6% | HEK293 Ca flux inactive | HEK293 Ca counter inactive | HEK293 Ca cntr2 inactive
CC1CN(CCCCOc2cccc(Oc3ccccc3)c2)CC(C)O1 (stereo unspecified)	none
Fc1ccc(Nc2ncnc3sc4c(c23)CCC4)cc1	MrgX1 allo act 6.9 | MrgX1 allo conf inactive | HEK293 Ca flux inactive | HEK293 Ca counter inactive | HEK293 Ca cntr2 inactive
COc1ccc(C(CNC(=O)CSc2ccc(Br)cc2C)N2CCOCC2)cc1 (stereo unspecified)	none
CCOC(=O)N1CCC(N2C(=O)c3ccc(C(=O)Nc4cccc(OC)c4)cc3C2=O)CC1	MrgX1 allo act 8 | MrgX1 allo conf inactive | HEK293 Ca flux inactive | HEK293 Ca counter inactive | HEK293 Ca cntr2 inactive
c1ccc(-c2nc(N3CCOCC3)cc(N3CCOCC3)n2)cc1	none
c1cnc2c(Oc3ncnc4sccc34)cccc2c1	none
CCOC(=O)Nc1ccc2c(COC(=O)c3ccccc3O)cc(=O)oc2c1	none
CCOC(=O)c1c(C)nc(-c2ccccc2)nc1N	MrgX1 allo act 7.4 | MrgX1 allo conf inactive | HEK293 Ca flux inactive | HEK293 Ca counter inactive | HEK293 Ca cntr2 inactive
CCOC(=O)CC1COCCN1C(=O)CCc1nnc(-c2ccsc2)o1 (stereo unspecified)	none
O=C(O)c1c2c(nc3ccccc13)/C(=C/c1c(F)cccc1F)CCC2	MrgX1 allo act 8.2 | MrgX1 allo conf inactive | HEK293 Ca flux inactive | HEK293 Ca counter inactive | HEK293 Ca cntr2 inactive
O=C(Cc1ccc2c(c1)CCCC2)Nc1ccccc1Br	MrgX1 allo act 7.3 | MrgX1 allo conf inactive | HEK293 Ca flux inactive | HEK293 Ca counter inactive | HEK293 Ca cntr2 inactive
O=C(NCCNC(=O)c1ccc(-c2ccc(Cl)c(Cl)c2)o1)c1cnccn1	MrgX1 allo act 7.2 | MrgX1 allo conf inactive | HEK293 Ca flux inactive | HEK293 Ca counter inactive | HEK293 Ca cntr2 inactive
CCc1[nH]nc2c1C(c1ccc(C)o1)C(C#N)=C(N)O2 (stereo unspecified)	MrgX1 allo act 7.6 | MrgX1 allo conf inactive | HEK293 Ca flux inactive | HEK293 Ca counter inactive | HEK293 Ca cntr2 inactive
Cc1cc(C)n(/N=C/c2cc(Cl)cc(Cl)c2O)c(=O)c1	MrgX1 allo act 21 | MrgX1 allo conf inactive | HEK293 Ca flux 0.43 | HEK293 Ca counter inactive | HEK293 Ca cntr2 77
O=C(Cn1cc2c(n1)CCCC2)Nc1ccccc1Cl	MrgX1 allo act 13 | MrgX1 allo conf inactive | HEK293 Ca flux inactive | HEK293 Ca counter inactive | HEK293 Ca cntr2 86
C#CCNC(=O)C1=C[C@@H](c2ccc3c(c2)OCO3)C[C@@H](OCCCCO)O1	none
COc1ccc(S(=O)(=O)n2nc(OC(=O)c3ccccc3Br)cc2N)cc1	MrgX1 allo act 10 | MrgX1 allo conf 32% | HEK293 Ca flux inactive | HEK293 Ca counter inactive | HEK293 Ca cntr2 inactive
CCCC1(c2ccccc2)NC(=O)N(CC(=O)NCc2ccc(OC)cc2)C1=O (stereo unspecified)	none
COc1ccc(CN(C)C(=O)c2oc3ccccc3c2CSC)cc1F	MrgX1 allo act 8 | MrgX1 allo conf inactive | HEK293 Ca flux inactive | HEK293 Ca counter inactive | HEK293 Ca cntr2 inactive
COc1cccc(C(=O)N2CCN=C2SC)c1	none
CCOC(=O)C1=C(COC(=O)c2cc(Br)c(Br)s2)NC(=O)NC1C (stereo unspecified)	MrgX1 allo act 9.8 | MrgX1 allo conf inactive | HEK293 Ca flux inactive | HEK293 Ca counter inactive | HEK293 Ca cntr2 inactive
CCNC(=O)OCC12CC3CC(CC(C3)C1)C2	MrgX1 allo act 9.8 | MrgX1 allo conf inactive | HEK293 Ca flux inactive | HEK293 Ca counter inactive | HEK293 Ca cntr2 inactive
Cc1cc(OCC(=O)NCC(c2cccs2)N2CCOCC2)ccc1C(C)C (stereo unspecified)	none
CC1CCC(NC(=O)CCNS(=O)(=O)c2ccc3c(c2)CCC(=O)N3)CC1 (stereo unspecified)	none
COc1ccccc1Nc1ccc(NS(=O)(=O)c2ccc(C(C)=O)cc2)cc1	none
Cc1sc(NC(=O)c2cccnc2)nc1-c1ccccc1	MrgX1 allo act 11 | MrgX1 allo conf inactive | HEK293 Ca flux inactive | HEK293 Ca counter inactive | HEK293 Ca cntr2 inactive
Cc1ccc2nc(SC(C)C(=O)N3CCOCC3)[nH]c2c1 (stereo unspecified)	MrgX1 allo act 7.28 | MrgX1 allo conf inactive | HEK293 Ca flux inactive | HEK293 Ca counter inactive | HEK293 Ca cntr2 inactive
